CASP6 VEID inh – caspase-6 (human) enzyme inhibition; P55212; purified caspase-6, Z-VEID-R110 cleavage fluorescence; inhibition, % at 12.5 µM; hit rate 0.53% among 350,000; AID 686996;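 active means mean inhibition across replicates at least about 35%, with every replicate also reaching that limit, limit read from the data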;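 further: 0% = median of neutral control wells and 100% = no fluorescence left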
Target sequence (P55212 24-179 limits assumed): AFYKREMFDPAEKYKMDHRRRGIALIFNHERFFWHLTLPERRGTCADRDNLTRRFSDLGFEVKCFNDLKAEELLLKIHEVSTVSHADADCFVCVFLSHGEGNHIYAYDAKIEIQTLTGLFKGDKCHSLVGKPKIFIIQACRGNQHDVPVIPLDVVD
Target sequence (P55212 194-293 limits assumed): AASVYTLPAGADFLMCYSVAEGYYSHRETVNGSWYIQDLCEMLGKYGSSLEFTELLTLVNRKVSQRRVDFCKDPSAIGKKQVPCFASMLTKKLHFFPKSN
ERAP1 inh – ERAP1 (human) enzyme inhibition | hit rate 0.15% among 340,000 | recombinant ERAP1, Leu-AMC fluorescence, 60 min | inhibition, % at 10.7 µM | Q9NZ08;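 active means mean replicate inhibition of at least 30%, or all replicates individually reaching that 30% level; inactive means mean below 30% and not every replicate reaching it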;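 further: 0% = neutral control wells and 100% = L-leucinethiol positive control wells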
Ecoli rRNA inh – inhibitors of bacterial rRNA selective over humanized ribosomes; E. coli WT GFP vs humanized-ribosome RFP mutants, fluorescence, 24 h; active compounds read low; DMSO median 0, no signal -100; GFP signal change (wild-type ribosome), % (no concentration beside the values); hit rate 1.6% among 350,000;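 active means significant combined selectivity score with lowered wild-type GFP, culture density cut under 30%, mutant RFP and density less affected; inactive means any of these conditions unmet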
S100A4 inh HTS – inhibitors of human S100A4 binding to myosin IIA peptide | P26447 | S100A4/TAMRA-MyoIIA peptide fluorescence polarization | inhibition, % at 10.7 µM | hit rate 0.14% among 360,000 | AID 652163;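 active means mean inhibition of at least 70% across replicates, with every replicate also reaching that level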
Target sequence (P26447 whole entry, looked up): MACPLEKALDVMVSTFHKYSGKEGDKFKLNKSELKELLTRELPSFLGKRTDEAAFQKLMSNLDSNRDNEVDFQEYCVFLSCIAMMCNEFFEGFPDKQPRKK
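Material: S100A4 monomer protein | Medium: HEPES pH 7.2 with CaCl2, KCl, NaCl, DTT, Triton | Reagent: Labelled myosin peptide probe, 5 nM | Doses: One dose per compound | Times: 5 min incubation before reading | Benchmarks: Neutral control DMSO, positive control TFP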
ARNT TACC3 PPI – ARNT/TACC3 interaction disruption | Q9Y6A5 | AlphaScreen His-ARNT PAS-B/GST-TACC3 binding, luminescence; TACC3 fragment carries E629A point mutation | inhibition, % at 9.99 µM | hit rate 0.66% among 390,000;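 active means mean inhibition of replicates at least 50% and at least half of replicates each reaching 50%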;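 further: 0% = complete ARNT plus TACC3 wells and 100% = ARNT alone without TACC3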
PGC1a acetyl inh – PGC1a acetylation modulation, inhibitor mode; U2OS PGC1a acetylation, AlphaScreen anti-acetyl-lysine; with virally co-expressed GCN5 acetyltransferase; inhibition, % at 15.6 µM; hit rate 0.17% among 350,000; AID 651687;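 active means every replicate shows inhibition of at least 40%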;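 further: 0% = neutral control wells and 100% = positive control wells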
An asterisk follows results filed as active; · = not tested or not shown; + = active, no number. Shown are actives, neighbours in structure and some others; about 2.4% of the full set was active somewhere.

SMILES	CASP6 VEID inh	ERAP1 inh	Ecoli rRNA inh	S100A4 inh HTS	ARNT TACC3 PPI	PGC1a acetyl inh
O=C(Nc1c(-c2ccccc2)[nH][nH]c1=O)c1ccc(-c2ccccc2)cc1	2	-1	-14*	-1	·	·
COc1cccc(/C=C/C(=O)OCC(=O)N2c3ccccc3CC2C)c1 (stereo unspecified)	2	-5	-18*	8	·	7
CCc1ccccc1NC(=O)C1CCN(C(=O)c2cccs2)CC1	-2	-4	2	-23	-6	·
Cc1ccc(N/C=C/C(=O)c2cccs2)cc1C	0	9	-20*	-33	12	-5
Nc1cc(N2CCOCC2)c(Cl)cc1[N+](=O)[O-]	1	4	-21*	-1	-5	·
COc1ccc(S(=O)(=O)N(C)C[C@H]2Oc3c(NC(=O)C4CCCCC4)cccc3C(=O)N([C@@H](C)CO)C[C@@H]2C)cc1	-1	0	4	-21	0	5
CCOc1cc(C2NC(=O)NC(C)=C2C(=O)OCc2ccccc2)ccc1O (stereo unspecified)	4	4	-9	-3	44*	·
COc1ccc(C(C)=NNc2ccc([N+](=O)[O-])cc2S(=O)(=O)Nc2ccccc2C(=O)O)c(OC)c1	28	-55	-20*	1	38	-7
O=C(CN1C(=O)c2ccccc2C1=O)Nc1cccc(S(=O)(=O)Nc2ccccc2Cl)c1	2	-2	-26*	4	8	·
O=C(NN=C1c2ccccc2-c2ccccc21)c1ccccc1	0	-1	-32*	1	18	1
CCS(=O)(=O)N1CC2(C1)[C@@H](c1ccccc1)[C@@H](CO)N2CCC(F)(F)F	0	0	0	-6	·	-3
CN(C)c1ccc(/C=N/NC(=O)c2nnn(-c3nonc3N)c2CN(C)c2ccccc2)cc1	6	1	6	-2	-3	4
C[C@@H]1CN([C@@H](C)CO)C(=O)Cc2cc(NC(=O)CCCN(C)C)ccc2O[C@H]1CN(C)Cc1ccc(Oc2ccccc2)cc1	0	-4	2	17	18	11
O=S1OC(c2ccccc2)c2cc(Cl)ccc21 (stereo unspecified)	0	1	-15*	-4	9	9
N#C[C@@H]1N[C@@H](CO)[C@@H]1c1ccc(C2=CCCCC2)cc1	0	-4	-1	-14	15	-4
COc1cc(N=c2oc3c(C)ncc(CO)c3cc2C(N)=O)cc(OC)c1OC	-1	1	·	-2	35*	-7
Cn1c2ccccc2c(=O)c2c(=O)n(Cc3ccco3)c(-c3ccc(F)cc3)nc21	-2	2	-38*	0	-10	-7
C[C@H](CO)N1C[C@H](C)[C@H](CN(C)CC2CC2)Oc2ccc(NC(=O)Cc3cn(C)c4ccccc34)cc2CC1=O	·	0	1	-7	2	14
CC(=O)N1N=C2c3ccccc3CCC2C1c1ccc(F)cc1 (stereo unspecified)	0	·	-44	-3	·	28
CCN(CC)S(=O)(=O)c1cc(NC(=O)Cn2ncc(Cl)c(Cl)c2=O)ccc1C	2	-3	-26*	1	-4	29
COc1ccc(OC)c(C(=O)/C=C/c2ccccc2C(F)(F)F)c1	·	·	·	·	-10	46*
COC(=O)C(Cc1c[nH]c2ccccc12)NC(C)=O (stereo unspecified)	·	·	·	·	2	-21
O=C1C(Nc2ccccc2)=C(N2CCCCC2)C(=O)c2ccccc21	·	·	·	·	33	-8
Clc1cccc(Cl)c1/C=N/Nc1c(Cl)cncc1Cl	-1	-1	-16*	-5	8	-7
Cc1ccc(OCC(=O)NNC(=O)C2CCN(c3ncnc4sc(C)c(C)c34)CC2)cc1	-2	-1	-17	1	0	·
SMILES	CASP6 VEID inh	ERAP1 inh	Ecoli rRNA inh	S100A4 inh HTS	ARNT TACC3 PPI	PGC1a acetyl inh
COCC(=O)Nc1ccc2c(c1)C(=O)N(C)[C@@H]1CC[C@H](CC(=O)NCC3CCCCC3)O[C@@H]1CO2	1	-4	0	6	-7	-2
NS(=O)(=O)c1cccc(NC(=O)COC(=O)c2ccccc2C(=O)c2ccccc2)c1	-2	-2	-32*	0	·	·
CCC(CO)Oc1cc(NC(=O)c2ccc(OC)cc2)c2ncn(C(C)C)c2c1 (stereo unspecified)	-1	0	-20*	10	-5	-1
CN(C)CC[C@@H](c1ccc(Cl)cc1)c1ccccn1	0	-3	2	0	-6	-9
COc1cc2[nH]c(=S)nc(NCCc3ccc(S(N)(=O)=O)cc3)c2cc1OC	1	-2	0	3	70*	8
c1ccc(CSc2nc3ccccc3[nH]2)cc1	-2	·	-22*	-1	-8	-12
COc1cc2cc(CN(CCc3cccc(C)c3)C(=S)NCCCN(C)C)c(=O)[nH]c2cc1OC	2	3	-38*	-1	14	·
COc1cccc2c1C(=O)c1c(O)c3c(c(O)c1C2=O)CC(O)(C(=O)CO)CC3OC1CC(N(C)C)C(O)C(C)O1 (stereo unspecified)	-6	6	-56	+	11	33
Cc1ccc(C2=NS(=O)(=O)N(C)C(C(=O)Nc3cc(C)n(CC(=O)N4CCC(C)CC4)n3)=C2)cc1	-1	-1	-29*	0	-11	11
Cc1ccc(NC(=O)CN2C(=O)S/C(=C\c3ccc(C(=O)O)cc3)C2=O)cc1	43*	-1	3	-4	0	13
O=C1OC(Nc2cc(Br)cc3cccnc23)c2ccccc21 (stereo unspecified)	40*	4	6	19	31	8
CC(=O)N(C)C[C@H]1Oc2cc(-c3ccccc3F)ccc2S(=O)(=O)N([C@@H](C)CO)C[C@H]1C	-1	1	-7	1	-1	4
COCC#Cc1cnc2c(c1)C(=O)N([C@@H](C)CO)C[C@@H](C)[C@H](CN(C)Cc1ccc(F)cc1)O2	-3	0	5	46	0	-3
CCN1CCN(C(=O)c2ccc(CS(=O)(=O)Cc3ccccc3C)o2)CC1	-1	2	8	-4	-4	-2
O=C(C1=C(O)C(=O)N(CCCn2ccnc2)C1c1ccccc1)c1ccco1 (stereo unspecified)	·	·	·	·	-6	·
CCC(=O)N1C[C@@H](C)[C@@H](OC)CN(C)C(=O)c2ccc(NC(=O)c3ccc(F)cc3)cc2OC[C@H]1C	-3	0	-1	16	-3	4
CCOc1ccc(C(c2c(C)[nH][nH]c2=O)c2c(C)[nH][nH]c2=O)cc1OC	·	·	·	·	6	-2
CCOC(=O)N/N=C/c1ccc(N(CC)CC)cc1O	·	·	·	·	11	·
COc1ccccc1C(=O)NC(=S)N1CCc2ccccc21	2	5	-24*	-4	6	·

High-throughput results (PubChem)
